Reference: ChEMBL document CHEMBL4513216, “Probing the Open Global Health Chemical Diversity Library for Multistage-Active Starting Points for Next-Generation Antimalarials” (ACS Infect Dis, 2020)

experiment: Toxicity liver stage against HepG2, at 10uM; assay type: cell-based; design: test concentration 10 uM, cell line HepG2-A16-CD81EGFP; details: human, HepG2-A16-CD81EGFP cells; read-out: INHIBITION
Method in brief: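 Uninfected HepG2-A16-CD81EGFP cells, 3 × 10^3 per well, 1536-well, plated on prespotted compound at 10 μM final, parasite-free screening media added to match infected plates; puromycin 10 μM positive, DMSO 0.5% negative; run in parallel with 48 h PbLuc assay at 37 °C, 5% CO2; viability by CellTiter-Glo luminescence, normalized to controls.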

Structure (SMILES) | cytotoxicity at 10 µM [%]
Cc1cc(O)nc(C2CCN(C(=O)CO)CC2)n1 | 0.01
O=C(CNC(=O)Nc1cccc(-c2nccs2)c1)NCCO | -2.77
CCc1csc(C2CCCN(C(=O)c3ccc(OC)nc3)C2)n1 (stereo unspecified) | 4.65
O=C(NCCCn1cccn1)C1(c2cccc(Cl)c2)CC1 | 17.9
O[C@H]1[C@H](n2cc(-c3cccnc3)nn2)c2ccccc2C12CCNCC2 | -10.5
Cc1cccc(CN2CCn3c(COc4ncccn4)nnc3C2)n1 | -1.35
COc1cc(CNC(C)Cn2cccn2)cc2c1OCO2 (stereo unspecified) | 1.58
N#Cc1nccnc1NC1CCN(c2c(F)cccc2F)C1 (stereo unspecified) | 5.2
O=C(Cn1cc(C2CC2)nn1)N(Cc1cccs1)CC1CCCO1 (stereo unspecified) | -4.58
CCOc1cccc2c1OCC(C(=O)NS(=O)(=O)c1ccc(Cl)s1)=C2 | -3.21
Cc1cc(CN(C)c2nc(-c3ccco3)nc3c2CCN(C)CC3)on1 | 9.34
CC(C)N(CC(C)(C)O)C(=O)NC1CC1 | 5.73
COc1ccc(NC(=O)N(C)Cc2ccco2)cn1 | -11.8
CCOc1c(Br)cc(/C=C/c2ncc(C(=O)O)s2)cc1OC | -1.26
c1cncc(-c2ccnn2CN2CCC3(CC2)OCCO3)c1 | 8.19
COCc1cc(NCC(F)(F)F)n2nccc2n1 | 17
CCC(=O)NCCc1cc2nc(-c3ccncc3)ccn2n1 | 1.65
O=C(O)c1cnc2c(Br)cccc2c1O | 15.5
O=C(NCCNc1ncccn1)N(Cc1ccc(F)cc1F)C1CC1 | -2.84
Cn1cnc2c1CCN(CCCOc1ccc(C#N)cc1)C2 | -12.4
C=c1ncsc1=C1NN=C(C2CCCN2C(=O)Cn2cccn2)O1 (stereo unspecified) | 4
CN(Cc1ccc(F)cc1)CC1(O)CCN(C(=O)c2ccccn2)C1 (stereo unspecified) | -3
CCOn1c(SC(C)C)nc2ccccc2c1=O | -5.36

Structure (SMILES) | cytotoxicity at 10 µM [%]
O=C([C@@H]1CCCO1)N1CCn2c(Cn3cccn3)cnc2C1 | -70.1
Cc1ncsc1C(=O)N1CCN(Cc2cscn2)CC1 | -2.65
CS(=O)(=O)N1Cc2cnn(CC3CC3)c2C(COCC2CC2)C1 (stereo unspecified) | 9.43
COc1cccc(Oc2nc(C)c(C(=O)O)s2)c1OC | 1.96
CCC(CNC(=O)c1ccc(=O)[nH]n1)N1CCc2ccccc2C1 (stereo unspecified) | -7.9
O=C(NCc1cc[nH]n1)NC1CCCN(c2ncccn2)C1 (stereo unspecified) | -2.26
COc1cccc(Cc2nc3c([nH]2)CC(C)(C)CNC3=O)c1OC | -2.88
CC(C)C(=O)NC1CCCN(C(=O)c2ccc(O)c(Cl)c2)C1 (stereo unspecified) | -6.04
CCCn1nccc1NC(=O)CN1CCOC(Cn2cc(C)cn2)C1 (stereo unspecified) | 1.88
O=C(c1ccc(=O)[nH]c1)N1CCCC1c1nc2cc(F)ccc2[nH]1 (stereo unspecified) | 14.3
FC1(F)CCN(Cc2ccccn2)CC12CCN(c1cnccn1)C2 (stereo unspecified) | -108
Cc1noc(C)c1-c1ccc(C2CCCN2C(=O)c2cccnn2)nc1 (stereo unspecified) | -18.9
CCC(=O)Nc1ccc(C(C)NC(=O)COC)cc1 (stereo unspecified) | -145
Cc1cc(C)c(CNC(=O)N2CCCC2c2ccccn2)c(=O)[nH]1 (stereo unspecified) | 1.17
Cc1oncc1C(=O)N1CCOCC2(CCN(c3ccccn3)C2)C1 (stereo unspecified) | -68.3
COc1c(C)cnc(CN(C)C(=O)c2ccc(C3CCCO3)s2)c1C (stereo unspecified) | 9.5
O=S(=O)(NCC1CCN(c2cnccn2)CC1)c1ccc(F)c(Cl)c1 | 11.6
Cc1ccc(S(=O)(=O)N2Cc3c(CN(C)C)nn(C)c3C2)cc1 | 2.32
CC(C)CN1CCc2[nH]nc(C(=O)N3CCCC3)c2C1 | -98.9
CC(=O)N1CCOC(c2cncc(CCC(=O)N(C)C)n2)C1 (stereo unspecified) | -0.197
Cc1noc(C)c1Cc1nc(C2CC2)no1 | 5.42
Cc1ccc(CCNC(=O)CC2COCCN2S(=O)(=O)N(C)C)s1 (stereo unspecified) | 1.69
Cc1ccc(NC(=O)c2ccc(=O)n(CC(=O)Nc3nccs3)n2)cc1 | 0.592

Structure (SMILES) | cytotoxicity at 10 µM [%]
CC(CN1CCCC1)C(=O)N1CCC(c2nccn2CC2CC2)CC1 (stereo unspecified) | -26.3
CCc1nccn1CCC(=O)N1CC[C@@H](c2sccc2C)[C@H](O)C1 | -6.04
O=C(NCc1nncn1C1CCCCC1)C1COc2ccccc2C1 (stereo unspecified) | 3.16
COCCN(Cc1sccc1C)c1nc(C)nc2sccc12 | -131
CC(c1ccc(-c2cnc(N)nc2)cc1)N1CCOCC1 (stereo unspecified) | 1.97
c1ccc(OCc2noc(CN3CCN(C4CCCC4)CC3)n2)cc1 | -6.66
O=C(Nc1cccnc1-n1cccn1)N1CCCC(N2CCCC2)C1 (stereo unspecified) | 8.53
CCCn1ncc(CN2CCCC(C(=O)c3ccc(Cl)cc3C)C2)c1C (stereo unspecified) | -6.35
O=C(CC1CC1)N[C@@H]1CN(C(=O)c2ccoc2)C[C@@H]2CCCO[C@@H]21 | -104
CS(=O)(=O)N1C[C@H](C(=O)Nc2cccnc2)C[C@H]2OCC[C@H]21 | 11.3
O=C(NCC1CCOC1)c1cc(-c2ccc(Cl)cc2)n[nH]1 (stereo unspecified) | -14
COc1ccc(CNC(Cn2cncn2)c2ccccc2)cc1C (stereo unspecified) | -4.33
O=C(CNC(=O)C1CC1)NCC(F)(F)F | -5.82
Cc1noc(C2CCCN(C(=O)c3cc(Cl)cn3C)C2)n1 (stereo unspecified) | 1.33
CC(=O)N(C)c1nc(CN2CCCC2Cn2nc(C)cc2C)cs1 (stereo unspecified) | -10.3
Cc1noc(C)c1CN1CCN(C(C)c2nc(C3CC3)no2)CC1 (stereo unspecified) | -16.5
N#Cc1c(N2CCCN(C3CCOCC3)CC2)nc2ccccn12 | 14.7
Cn1cc(CN2CCO[C@@H]3CN(C4CCCC4)C[C@@H]3C2)cn1 | -4.8
COc1ccc(OC)c(C(C)Nc2ncnc3c2NC(=O)CN3)c1 (stereo unspecified) | 10.6
O=C(c1cc(=O)n(-c2ccccc2)[nH]1)N1CCOC(C(F)(F)F)C1 (stereo unspecified) | 3.32
Fc1ccc(CNC2CCN(CCc3ccncc3)CC2)cc1F | -12.6
Cc1nc(CN(C)CC(c2cccs2)N2CCOCC2)no1 (stereo unspecified) | -2.15
CCc1[nH]c2c(CNc3cncc(C(=O)OC)n3)cc(C)cc2c1C | 1.85

Structure (SMILES) | cytotoxicity at 10 µM [%]
CC(C)N1CCC2(CC1)CC(CC(N)=O)c1ccc(F)cc12 (stereo unspecified) | 12.8
CC(=O)N1CCC(NC(=O)c2cc(Cl)ccc2O)CC1 | 0.0966
CC(C)CNC(=O)C1=NOC2(CCN(Cc3cccc(C#N)c3)C2)C1 (stereo unspecified) | 8.37
CC(C)c1nnc2sc(CC3CCS(=O)(=O)C3)nn12 (stereo unspecified) | -6.48
O=C(NCCNc1ncccn1)N1CCN(Cc2cccnc2)CC1 | -3.71
CCNC(=O)[C@@H]1CN(Cc2ccccc2)C[C@H]1C(=O)c1ccc(F)cc1 | 3.38
CCn1ncc2c1C(COCC1CC1)N(Cc1nccs1)CC2 (stereo unspecified) | 10.6
CCNC(=O)CN1CCN(c2cc(C)nc(-c3ccncc3)n2)CC1 | 5.63
O=C(Cc1cccs1)N1CCC2(CCCN(CC3CCOCC3)C2)C1 (stereo unspecified) | -144
COc1cccc(CN(C)CC2=Nc3ccccc3S(=O)(=O)N2)c1 | 36.4
CC(C)c1noc(CS(=O)(=O)Cc2nc(C(C)C)no2)n1 | -7.85
CN(Cc1ccncn1)c1nccc(CCC(F)(F)F)n1 | 11.2
CCc1ccc(C(=O)N2CCCC(n3nc(C)nc3C)C2)o1 (stereo unspecified) | -7.8
Cc1nc2c(c(N3CC=CC3)n1)CCN(Cc1ccoc1)CC2 | -6.51
c1cncc(OCc2nc(C3CC3)nn2-c2ccc3c(c2)OCCO3)c1 | 2.4
Cc1noc([C@@H]2CCCN2C(=O)C2CCN(CC(N)=O)CC2)n1 | 3.96
Cc1cc(NC(=O)C(C)N2CCN(c3ccc(C#N)cc3F)CC2)no1 (stereo unspecified) | 6.16
CCn1nc(C)c(CN2CCCC(c3ccc(C(=O)O)cc3)C2)c1C (stereo unspecified) | -8.56
CNS(=O)(=O)c1ccc(CNC(=O)NCC2CCCO2)cc1 (stereo unspecified) | 7.12
Cc1ccc(NC(=O)CCc2ccco2)cc1N1CCOC1=O | -8.43
CCn1c(N)nc2cc(C(=O)NCCc3sccc3C)cnc21 | -23.3
NC(=O)c1cccc(CCNCc2cnc(-c3cccs3)s2)c1 | 2.49
Cc1nc(S(=O)(=O)NCCC(=O)NCc2ccsc2)cn1C | 3.68

Structure (SMILES) | cytotoxicity at 10 µM [%]
COc1cc(C)c(S(=O)(=O)CC(=O)N(C)C2CC2)cc1OC | -3.81
COC(=O)C(C)(C)NC(=O)C1CC(=O)N(C)C1 (stereo unspecified) | -8.92
CC(C)CCC(C)NC(=O)c1ccc(OCC(N)=O)cc1 (stereo unspecified) | -3.59
CCC(C)NS(=O)(=O)c1ccc(C(=O)N(C)C2(C#N)CCC2)cc1 (stereo unspecified) | 16.1
COCCN1C[C@H]2CN(C(=O)c3ccno3)CCN2C1=O | 1.29
O=C(O)CNC(=O)Cc1csc(-c2ccccc2F)n1 | -10.5
O=C1COC2(CCN(CC3CC3)CC2)CN1c1cncnc1 | -1.87
CCC(NC(=O)c1ccc2[nH]ccc2c1)C(=O)N1CCOCC1 (stereo unspecified) | 5.84
Cc1nc(C)n(CC2CCCCN2CCOc2ccc(C#N)cc2)n1 (stereo unspecified) | -6.79
O=S(=O)(NCCc1c[nH]c2cc(F)ccc12)C1CCOC1 (stereo unspecified) | 8.57
Clc1ccc(CN(CCN2CCOCC2)Cc2cccnc2)cc1Cl | -9.96
CCOc1nnc(CN(CC)CC(=O)NC(C)C)s1 | 3.88
CCNC(=O)[C@H]1CN(Cc2ccccc2)C[C@@H]1C(=O)c1ccccc1 | 3.08
COCCN1CC(C(=O)N(C)Cc2csc(C)n2)CC1=O (stereo unspecified) | 12.5
CCCOCCN1CCc2[nH]c(-c3ccccc3)nc2C1 | -124
c1csc(CN2CCO[C@H]3[C@H](OCC4CCCC4)CC[C@@H]32)n1 | 6.09
CC(C)C(NC(=O)NCCNc1ncccn1)c1cccs1 (stereo unspecified) | 2.71
O=C1[C@H]2CN(CC3CCOCC3)C[C@H]2CN1c1ccsc1 | 8.52
Cc1cc(C)cc(S(=O)(=O)NCC2CNCCOC2)c1 (stereo unspecified) | -1.86
